Compound activity (PubChem BioAssay)
GSK3beta inhib = blocks human GSK3beta kinase activity | AID 2097 | GST-GSK3beta kinase, ADP-Glo luminescence, 60 min; active compounds read low | activity score (negative = inhibition), % at 10 µM | hit rate 0.038% among 300,000;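 active = more than half of replicate wells score below -50%, meaning over 50% inhibition versus plate controls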;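 note: 0% = median DMSO wells and -100% = median GW8510 positive control wells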
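Assay system: GST-tagged human GSK3beta kinase, cell-free; Input: 1.6 ng GSK3beta; Medium: Tris/MgCl2 kinase buffer; Timing: 60 min enzyme reaction, room temperature; Signal: ADP-Glo luminescence quantifying ADP generated by kinase; Evaluation: score relative to plate controls; Benchmarks: DMSO neutral wells and GW8510 at 20 µM as positive.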
STK33 inh = human STK33 kinase inhibition. Q9BYT3. hit rate 0.073% among 320,000. inhibition, % at 10 µM. purified STK33, MBP phosphorylation, ADP-Glo luminescence. AID 2661;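 active = inhibition at or above 25%, using the most active replicate where run in duplicate; inactive = inhibition below 25%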
MEKK3 PB1 HTS = raises or lowers MEK5 binding to the human MEKK3 PB1 domain; bead-based flow cytometry, Alexa488-MEK5 binding to MEKK3; actives lie on both sides; 0 = blocked by unlabeled MEK5, 100 = vehicle; binding response (% of control), % at 10 µM; hit rate 1.4% among 290,000; AID 1529;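 active = binding response more than 3 SD above or below the average of its plate-row segment, actives on both sides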;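 note: Alexa488 bead fluorescence after subtracting the streptavidin-only scavenger bead signal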
MEKK2wt PB1 HTS = raises or lowers MEK5 binding to wildtype human MEKK2 PB1 domain; Q9Y2U5; bead flow cytometry, Alexa488-MEK5 binding to MEKK2 WT; actives lie on both sides; binding response (% of control), % at 10 µM; hit rate 1.1% among 290,000; AID 1531; in the data active = binding response below about 67% or above about 130%
GSK3 alpha inh = blocks human GSK-3 alpha kinase; P49840; ADP-Glo luminescence, 60 min; inhibition, % at 10 µM; hit rate 0.1% among 320,000; AID 2650;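 active = more than half of replicates show inhibition above 20%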;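 note: GST-tagged GSK-3 alpha with peptide substrate and 25 µM ATP; 0% = DMSO neutral wells and 100% = GW8510 positive control wells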
Target sequence (P49840 whole entry, looked up): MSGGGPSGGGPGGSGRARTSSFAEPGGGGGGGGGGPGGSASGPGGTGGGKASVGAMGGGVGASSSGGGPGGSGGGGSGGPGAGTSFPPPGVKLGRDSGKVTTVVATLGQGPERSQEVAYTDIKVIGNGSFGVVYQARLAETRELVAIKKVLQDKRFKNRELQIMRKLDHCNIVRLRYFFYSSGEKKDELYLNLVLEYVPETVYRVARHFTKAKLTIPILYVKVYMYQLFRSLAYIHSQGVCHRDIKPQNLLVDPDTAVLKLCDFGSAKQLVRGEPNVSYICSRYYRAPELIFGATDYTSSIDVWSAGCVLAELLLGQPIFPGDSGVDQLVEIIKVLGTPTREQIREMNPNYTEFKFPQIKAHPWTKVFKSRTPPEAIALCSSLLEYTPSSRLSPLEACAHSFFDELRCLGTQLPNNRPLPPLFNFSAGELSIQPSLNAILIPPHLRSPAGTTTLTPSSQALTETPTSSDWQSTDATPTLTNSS
MEKK2mut PB1 HTS = signal of MEK5 binding to mutant human MEKK2 PB1 domain; bead flow cytometry, Alexa488-MEK5 binding to MEKK2 mutant; percent response, % at 10 µM; hit rate 0.35% among 290,000; AID 1530; in the data active = percent response above about 24%, passing the limit was not always enough
MEKK2wt confirm = raises or lowers MEK5 binding to wildtype human MEKK2, retest. bead flow cytometry, Alexa488-MEK5 binding to MEKK2 WT; actives lie on both sides. AID 1892. hit rate 2.4% among 5,900. binding response (% of control), % at 10 µM. shares compounds with MEKK3 PB1 HTS; in the data active = binding response below about 16% or above about 210%; inactive = in between
MEKK2mut confirm = signal of MEK5 binding to mutant human MEKK2, retest. hit rate 2% among 5,900. percent response, % at 10 µM. bead flow cytometry, Alexa488-MEK5 binding to MEKK2 mutant. shares compounds with MEKK3 PB1 HTS; in the data active = percent response mostly above about 71%, no sharp cut-off; inactive = mostly below about 38%;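 note: higher means compound restores mutant binding toward wildtype level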
MEKK3-MEK5 inh = confirmation of inhibitors of MEK5 binding to human MEKK3; shares compounds with MEKK3 PB1 HTS; bead flow cytometry, Alexa488-MEK5 binding to MEKK3; active compounds read low; binding response (% of control), % at 10 µM; hit rate 1.8% among 5,900;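 active = binding response below 72% of control, or above a set upper limit, though filed actives all read lower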;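 note: 100% = DMSO only wells and 0% = binding blocked by excess unlabeled MEK5; lower values mean stronger disruption of MEK5 binding to MEKK3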
Numbers without * were called inactive; nt = not tested or not shown; [ ] = another dose, or the depositor's remark. Hits are enriched below; roughly 2.1% of the tested compounds scored in any of these assays.

SMILES	GSK3beta inhib	STK33 inh	MEKK3 PB1 HTS	MEKK2wt PB1 HTS	GSK3 alpha inh	MEKK2mut PB1 HTS	MEKK2wt confirm	MEKK2mut confirm	MEKK3-MEK5 inh
COC(CN(C)C(=O)C1CCCN(S(=O)(=O)c2ccc3c(c2)oc(=O)n3C)C1)OC (stereo not given)	0	-1	96	98	-2	-10	nt	nt	nt
CCc1sc(C(=O)N2CCN(C(=O)c3ccccc3)CC2)cc1C	nt	-2	nt	nt	0	nt	nt	nt	nt
COc1ccc(CC(=O)Nc2c3c(nn2C(C)(C)C)CS(=O)(=O)C3)cc1OC	-1	-1	102	107	0	8	nt	nt	nt
CCCc1ccc2oc(C(=O)N(C)CCn3ccnc3C)c(C)c2c1	-1	-1	113	117	0	24*	104	-2	102
CCOc1ccc(C(=O)NCC(c2cccs2)N(C)C)cc1OCC (stereo not given)	1	1	70*[inhibitor]	94	1	-2	100	5	103
O=C(COC(=O)C1(c2cccc(F)c2)CCCC1)NCc1ccc2c(c1)OCO2	1	nt	132*	106	nt	0	104	-2	99
COc1ccc(-c2nn(-c3ccccc3)cc2/C=C/C(=O)OCC(=O)Nc2cccc(C#N)c2)cc1	-1	-1	130*	104	-3	2	106	1	105
Nc1nc2c(F)cccc2s1	-1	1	133*	102	-1	0	102	1	99
O=C(CSc1nc(-c2ccccc2)nc2ccccc12)Nc1cccc(C(=O)O)c1	3	-1	4.0*[inhibitor]	6.0*[inhibitor]	-2	-42	118	6	102
CCOC(=O)NC(=O)CSc1nnnn1-c1ccc(C)cc1	1	0	2.0*[inhibitor]	2.0*[inhibitor]	-2	-16	104	2	107
Cc1cc(-c2nc3ncccc3o2)ccc1NC(=S)NC(=O)c1ccco1	0	0	103	103	2	1	nt	nt	nt
CN1CCN(/N=C/c2c3ccccc3c(Cl)c3ccccc23)CC1	0	6	nt	nt	6	nt	nt	nt	nt
CCCCCCCCCn1c2c(c(=N)c3c1CCC3)CCCC2	-11	nt	110	177*	nt	45	134	16	102
S=C(Nc1ccc(Cl)cc1)NC1CC2CCC(C1)N2Cc1ccccc1 (stereo not given)	0	0	110	156*	2	41	142	28	110
CCCCNc1cc(C(=O)O)cc(S(N)(=O)=O)c1Oc1ccccc1	1	0	87	16*[inhibitor]	-2	-1	94	-6	99
O=C(Nc1ccc(Cl)cn1)c1ccc2c(Cl)c3c(nc2c1)CCC3	2	-1	40*[inhibitor]	47*[inhibitor]	-2	-13	79	-19	70*
Cc1[nH]c2ccccc2c1/C=C(\C#N)C(=O)NCc1ccccc1	1	1	108	15*	-2	134*	106	4	101
CCN(CC(=O)Nc1c(F)cccc1F)C(=O)CN1C(=O)C2CCCCC2C1=O (stereo not given)	nt	0	nt	nt	-3	nt	nt	nt	nt
O=C(O)CC1SC(=Nc2ccc(O)cc2)NC1=O (stereo not given)	0	0	112	104	2	0	nt	nt	nt
N#Cc1cc2cc3c(cc2nc1SCC(=O)N1CCOCC1)OCCO3	1	2	97	93	1	-10	nt	nt	nt
CN(C)CCCN(C(=O)c1ccc(S(=O)(=O)N2CCCCCC2)cc1)c1nc2ccc(F)cc2s1	2	1	110	158*	-2	21	154	37	105
CN(Cc1ccccc1)C(=O)COC(=O)c1cc(S(=O)(=O)N(C)C)ccc1N1CCCC1	-4	-1	nt	nt	0	nt	nt	nt	nt
